CR mimetic SO: caloric restriction mimetics inhibiting age-related superoxide in yeast; S. cerevisiae aged cells, superoxide DHE fluorescence; active compounds read low; superoxide response (% of plate mean), % at 10 µM; hit rate 0.18% among 330,000; AID 2690;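 active means superoxide response under a set limit, about three screen SD below normal, cut at about 65% in these data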;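 further: yeast aged for seven days with compound at 30 °C before DHE staining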
SR-BI uptake up: activators of SR-BI mediated HDL lipid uptake; CHO ldlA[mSR-BI] cells, DiI-HDL uptake fluorescence, 3 h; 100 = double the neutral-control signal; activation, % at 12.5 µM; hit rate 0.096% among 320,000;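 active means mean replicate activation of at least 60% and every replicate at or above 60%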
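system = CHO ldlA[mSR-BI] cells, LDL receptor-null, SR-BI overexpressing | medium = Ham's F12 with 0.5% BSA, HEPES 25 mM, pH 7.4 | probe or stimulus = DiI-HDL 10 µg/mL | compound dosing = single-point compound dose | incubation = compound exposure 3 h, 37 °C | technique = DiI fluorescence, bottom read | read-out = cell-associated DiI fluorescence as measure of HDL uptake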
SR-BI DiI inh: inhibitors of mouse SR-BI mediated HDL lipid uptake | hit rate 0.96% among 320,000 | inhibition, % at 12.5 µM | AID 488896 | ldlA[mSR-BI] CHO cells, DiI-HDL uptake fluorescence, 3 h;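 active means mean replicate inhibition of at least 70% and a set share of replicates each scoring 70 or more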
Target sequence (Q61009 whole entry, looked up): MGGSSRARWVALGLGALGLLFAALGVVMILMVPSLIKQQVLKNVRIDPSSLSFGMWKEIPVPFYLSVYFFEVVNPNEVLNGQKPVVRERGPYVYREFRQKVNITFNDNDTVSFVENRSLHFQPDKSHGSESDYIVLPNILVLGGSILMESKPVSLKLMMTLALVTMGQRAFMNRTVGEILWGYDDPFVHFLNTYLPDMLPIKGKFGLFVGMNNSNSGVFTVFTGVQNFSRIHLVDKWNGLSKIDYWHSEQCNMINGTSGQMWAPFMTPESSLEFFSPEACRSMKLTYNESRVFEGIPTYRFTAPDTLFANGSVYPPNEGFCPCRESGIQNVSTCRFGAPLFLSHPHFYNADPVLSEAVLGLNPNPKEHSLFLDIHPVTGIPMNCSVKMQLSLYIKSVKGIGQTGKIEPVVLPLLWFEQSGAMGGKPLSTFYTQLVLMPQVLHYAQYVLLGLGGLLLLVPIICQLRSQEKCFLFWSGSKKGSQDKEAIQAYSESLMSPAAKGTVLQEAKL
AHR act: activates the human aryl hydrocarbon receptor. P35869. AHR-responsive luciferase reporter cells, luminescence. hit rate 2.5% among 320,000. AID 2796. activation, % at 5 µM; in the data active means activation above about 47%
SMARCA2 act: activators of SMARCA2 function; MG213 cells, MMTV-luciferase reporter, dexamethasone, overnight; activation, % at 9.1 µM; hit rate 1% among 370,000; in the data active means activation above about 7.8%
Lipid droplet: modulators of hepatic lipid droplet formation. AML12 mouse hepatocytes, oleate lipid droplets, BODIPY imaging. inhibition, % at 6.5 µM. hit rate 0.4% among 240,000;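 active means lipid droplet intensity inhibited by at least 50%, with more than 500 cells counted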
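Material: mouse AML12 hepatocyte cell line, fixed after treatment; Timing: compound with oleate, overnight; Technique: high-content imaging of BODIPY-stained droplets and DAPI nuclei; Probe or stimulus: oleate, 100 µM final; Dosing: compound at 6.5 µM only.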
A number is an active result; 0 = inactive; - = no result shown. Only some compounds are listed: those with a hit (about 4.3% of all), similar ones and a draw of the others.

SMILES	CR mimetic SO	SR-BI uptake up	SR-BI DiI inh	AHR act	SMARCA2 act	Lipid droplet
Clc1ccc(-c2cn3c(n2)SCC3)cc1	0	0	0	0	0	0
NC(=O)N/N=C/c1ccc(-c2cccc(C(F)(F)F)c2)o1	0	0	0	78	0	0
Cc1ccc(C(C)(C)C)c(OCCCn2ccnc2)c1	0	0	0	47.7	0	0
CCN1CCCCC(NC(=O)c2cc(OC)c(OC)c(OC)c2)C1=O (configuration not stated)	-	-	-	-	0	-
COc1cc(/C=N\NC(=O)OC(C)(C)C)ccc1OC(=O)c1ccco1	0	0	0	0	0	0
COCCNc1ncnc2c1[nH]c1ccccc12	0	0	0	74.0	0	0
O=C(Nc1nnc(Cc2c[nH]c3ccccc23)s1)c1ccc(Cl)cc1Cl	0	0	0	0	0	0
O=C(N/C(=C/c1ccc(Br)cc1)c1nc2ccccc2[nH]1)c1ccco1	0	0	0	66.6	0	-
COc1cccc(C(=O)NC(=O)Nc2cc(C)[nH]n2)c1	0	-	-	51.1	0	0
CCc1c(-c2ccc(Br)cc2)ncn1CCc1ccccc1OC	-	-	-	-	0	-
COc1ccc(C(=O)N/N=C/c2cc3ccccc3[nH]c2=S)cc1	0	0	0	57	0	0
NC(=O)CCn1c(C(=O)c2cccc([N+](=O)[O-])c2)c2ccccc2[n+]1[O-]	0	0	0	57.2	0	0
CC(=O)Oc1ccc(-c2csc(Nc3cccc(C)n3)n2)cc1	0	0	0	0	0	0
COc1ccc(CCNC(=O)c2cc3c(=O)n(C)c4ccccc4c3n2C)c(OC)c1	61	0	0	0	0	0
Nc1ccc(C(=O)N/N=C\c2cc(N=Nc3cccc4ccccc34)ccc2O)cc1	0	0	122	0	0	-
COCCCNc1c2c3c(cccc3[nH]c1=O)C(=O)c1ccccc1-2	0	0	0	70	0	-
CN(C)c1ccc(N(C)C)c(C(O)(c2ccccc2)c2ccccc2)c1	-	-	-	-	0	-
COC(=O)c1cccc(OC[C@@H](O)CN2CCC(C(O)(c3ccccc3)c3ccccc3)CC2)c1	-	-	-	-	0	-
COc1ccc(C(=O)O/N=C(\N)c2ccccn2)c(OC)c1	0	0	0	0	0	0
COC(=O)[C@]12C[C@H](CC(=O)NCc3cccc(C(F)(F)F)c3)C(=O)N(Cc3cccc4ccccc34)C1=C[C@H](C(C)(C)C)O[C@@H]2C	-	-	-	-	0	-
COc1cccc(C(=O)N[C@H](C(=O)N2CCC[C@H]2C(=O)NC2CCCC2)c2ccccc2)c1	-	-	-	-	0	-
COc1ccc(/C=C/C(=O)Nc2cccc(S(=O)(=O)N3CCOCC3)c2)cc1OC	-	0	0	-	0	-
Cc1cc2oc(=O)cc(-c3ccccc3)c2c(C)c1-c1ccc(C#N)cc1	0	0	82	-	0	-
c1ccc2sc(Nc3nc4cc5c(cc4s3)OCO5)nc2c1	0	0	0	137	0	0
CCCCc1ccc(Nc2nc(CCC)cc(=O)[nH]2)cc1	0	0	0	0	0	0
SMILES	CR mimetic SO	SR-BI uptake up	SR-BI DiI inh	AHR act	SMARCA2 act	Lipid droplet
O=S1(=O)CC(N2CCCC2)CN1 (configuration not stated)	-	-	-	-	0	-
CCOC(=O)c1ccc(NC(=O)C2CCCN(S(=O)(=O)c3cnc[nH]3)C2)cc1 (configuration not stated)	0	0	0	0	0	-
COc1cc(NC(=O)C2C3C=CC(C3)C2C(=O)O)ccc1NC(=O)c1ccccc1 (configuration not stated)	0	0	0	56	0	0
Cc1nnc(NC(=O)c2cccc(F)c2)s1	0	0	0	0	0	-
O=C(Nc1nc2ccccc2s1)Nc1ccc(F)cc1F	0	0	0	70.9	0	0
CC1=C(C(=O)Nc2ccccn2)C(c2ccc(Cl)cc2)NC(=S)N1 (configuration not stated)	0	0	0	0	0	0
O=C(N/N=C/c1ccco1)c1cc(-c2cccc(Br)c2)nc2ccccc12	0	0	0	50	0	0
CN(C)c1ccc(-c2nnc(-c3cccs3)o2)cc1	0	0	0	0	0	0
CC1(C)Cc2c(sc3nc(-c4ccccc4)n(N)c(=O)c23)CO1	0	0	0	0	0	-
CN(C)/C=N/c1ncc(C(=O)c2ccc3ccccc3c2)s1	0	0	0	0	0	-
O=C(Cc1nc(=O)c2ccccc2s1)Nc1ccccc1	0	0	0	50	0	-
CCN(CC)c1ccc(C=NNc2ccc([N+](=O)[O-])cn2)cc1	-	0	83.9	-	0	-
O=C(C(=O)N1CCC(CNC(=O)C2COc3ccccc3O2)CC1)c1cccs1 (configuration not stated)	-	-	-	-	0	-
O=C(Nc1nccs1)c1cncc(Br)c1	0	0	0	56	0	0
COc1cc2c(cc1NC(=O)COC(=O)[C@@H](NS(=O)(=O)c1cccc(Cl)c1)C(C)C)oc1ccccc12	0	0	0	57	0	0
Cc1ccccc1C(=O)N(C)[C@H]1C[C@H]2c3[nH]c4c(-c5ccccc5)cccc4c3CCN2C(=O)[C@H]1[C@H](C)O	-	-	-	-	0	-
COc1ccc(NS(=O)(=O)c2cccc(C(=O)N/N=C/c3c(F)c(F)c(F)c(F)c3F)c2)cc1	-	0	0	-	0	-
COc1cccc(/C=C/C(=C2/C(=O)N(c3ccccc3)N=C2C)c2ccc(C)cc2)c1OC	0	0	0	0	0	74.4
Cc1cc(C(C)(C)C)ccc1OCCn1ccnc1	0	0	0	49.7	0	-
CC[C@H](CCC(=O)N(c1ccccc1)c1ccccc1)C1CC1	-	-	-	-	0	-
O=C(NCc1nc(-c2ccccc2)no1)c1cccs1	0	0	0	0	0	0
Nc1ncnc(Nc2ccc(F)c(Cl)c2)n1	0	0	0	0	0	0
Cc1cc(C)c(C(=O)COC(=O)c2ccc(NC(=O)CC#N)cc2)cc1C	0	0	75.2	0	0	0
CCOC(=O)c1c(C)[nH]c(C(=O)OCc2ccc([N+](=O)[O-])cc2)c1C	0	0	0	52.8	0	0
CCOc1cc(NC(=O)c2ccccn2)c(OCC)cc1NC(=O)c1ccccc1	0	0	0	0	0	0
SMILES	CR mimetic SO	SR-BI uptake up	SR-BI DiI inh	AHR act	SMARCA2 act	Lipid droplet
c1ccc2c(c1)[nH]c1c(N3CCC4(CC3)OCCO4)ncnc12	0	0	0	66	-	0
Fc1cccc(Cc2c(-c3ccco3)nc3c4ccccc4ccn23)c1	-	-	-	-	0	-
O=c1[nH]c2ccc(NCc3ccccc3OCc3ccc(Cl)cc3)cc2[nH]1	0	0	71.7	0	0	0
O=C1C(Oc2ccccc2)C(c2ccc3c(c2)OCO3)N1CCc1ccc(F)cc1 (configuration not stated)	0	0	0	71.4	0	0
COc1ccc(N=Nc2ccc3ccccc3c2)c(O)c1	0	0	0	49	0	0
CCOc1ccc(CCNC(=O)COC(=O)c2ccc(Cl)nc2)cc1OCC	0	0	0	0	0	-
C=CCOc1ccccc1/C=N/NC(=O)c1ccc(Cl)cc1Cl	0	0	0	69	0	0
O=C1c2ccccc2/C(=C\c2ccc(O[C@@H]3CCCCO3)cc2)N1c1ccccc1	-	-	-	-	0	-
NC(=O)[C@H]1CC2(CC(c3cccc(NC(=O)COc4ccc(Cl)cc4)c3)=NO2)CN1C(=O)c1ccccc1C(=O)c1ccccc1 (some centres not stated)	0	0	77	0	0	0
Cc1ccc(C2(c3ccc(C)cc3)CC2C(=O)Nc2ccc([N+](=O)[O-])cc2O)cc1 (configuration not stated)	0	0	0	59	0	-
